One experiment concerns HL-60. The experiment in a line: Induction of transglutaminase (TGase) activity in HL-60 cells. To be noted: Homo sapiens.
The next experiment is filed under the species Mus musculus. In words: Inhibition of Chondrogenesis in day 11 embryonic limb bud cells. To be noted: 264 h.
For experiment [1], the target named is T1, Retinoic acid receptor beta (Mus musculus, UniProt P22605).
T1 sequence (P22605 whole entry): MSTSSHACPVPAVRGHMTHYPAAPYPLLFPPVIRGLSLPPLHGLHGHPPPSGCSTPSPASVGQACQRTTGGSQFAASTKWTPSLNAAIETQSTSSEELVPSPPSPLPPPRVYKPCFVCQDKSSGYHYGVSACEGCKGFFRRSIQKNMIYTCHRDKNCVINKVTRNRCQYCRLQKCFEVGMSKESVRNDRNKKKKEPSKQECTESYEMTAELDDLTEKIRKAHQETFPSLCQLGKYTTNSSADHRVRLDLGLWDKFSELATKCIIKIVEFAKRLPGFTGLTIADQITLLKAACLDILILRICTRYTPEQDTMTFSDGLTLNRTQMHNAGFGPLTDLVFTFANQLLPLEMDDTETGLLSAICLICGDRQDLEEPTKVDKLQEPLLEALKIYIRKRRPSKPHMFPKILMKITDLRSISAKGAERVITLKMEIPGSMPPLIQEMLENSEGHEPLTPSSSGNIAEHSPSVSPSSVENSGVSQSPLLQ
The experiment in a line: Dissociation constant for binding to Retinoic acid receptor beta;NA=not active. The procedure, abridged: (§1)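 Competitive binding assays against each receptor subtype, with Kd values taken from competition.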

Experiment [2] addresses T2, Retinoic acid receptor alpha (Mus musculus, UniProt P11416).
T2 sequence (P11416 whole entry): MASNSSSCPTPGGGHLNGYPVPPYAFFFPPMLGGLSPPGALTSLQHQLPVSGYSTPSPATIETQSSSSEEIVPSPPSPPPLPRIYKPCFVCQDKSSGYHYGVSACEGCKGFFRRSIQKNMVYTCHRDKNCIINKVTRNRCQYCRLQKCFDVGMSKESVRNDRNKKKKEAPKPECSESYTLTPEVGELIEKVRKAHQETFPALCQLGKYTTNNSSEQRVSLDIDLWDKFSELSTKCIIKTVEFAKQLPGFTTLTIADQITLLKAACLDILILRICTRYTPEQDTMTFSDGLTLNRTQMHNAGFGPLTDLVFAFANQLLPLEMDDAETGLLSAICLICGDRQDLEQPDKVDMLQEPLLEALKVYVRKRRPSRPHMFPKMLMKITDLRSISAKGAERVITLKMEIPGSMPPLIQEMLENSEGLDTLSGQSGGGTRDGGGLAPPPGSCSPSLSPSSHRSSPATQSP
The experiment in a line: Dissociation constant for binding to Retinoic acid receptor alpha;NA=not active. The gist of the method: as §1

Experiment [3] deals with T3, Retinoic acid receptor gamma (Mus musculus, UniProt P18911).
T3 sequence (P18911 whole entry): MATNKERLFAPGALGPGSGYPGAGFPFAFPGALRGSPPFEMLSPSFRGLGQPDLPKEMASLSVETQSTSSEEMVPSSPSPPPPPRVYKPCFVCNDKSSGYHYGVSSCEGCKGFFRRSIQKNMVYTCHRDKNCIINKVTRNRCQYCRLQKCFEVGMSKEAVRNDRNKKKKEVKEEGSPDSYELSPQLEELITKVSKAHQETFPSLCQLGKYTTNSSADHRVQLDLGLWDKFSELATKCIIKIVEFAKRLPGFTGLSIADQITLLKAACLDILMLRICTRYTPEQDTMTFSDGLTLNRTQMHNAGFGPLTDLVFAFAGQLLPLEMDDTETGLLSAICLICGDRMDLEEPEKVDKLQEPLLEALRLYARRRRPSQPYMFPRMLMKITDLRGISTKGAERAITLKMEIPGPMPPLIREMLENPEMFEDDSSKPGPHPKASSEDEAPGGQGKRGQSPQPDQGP
In words: Dissociation constant for binding to Retinoic acid receptor gamma;NA=not active. The procedure, abridged:
as §1

Experiment [4] concerns the target T4, Retinoic acid receptor RXR-alpha (Homo sapiens, UniProt P19793).
T4 sequence (P19793 whole entry): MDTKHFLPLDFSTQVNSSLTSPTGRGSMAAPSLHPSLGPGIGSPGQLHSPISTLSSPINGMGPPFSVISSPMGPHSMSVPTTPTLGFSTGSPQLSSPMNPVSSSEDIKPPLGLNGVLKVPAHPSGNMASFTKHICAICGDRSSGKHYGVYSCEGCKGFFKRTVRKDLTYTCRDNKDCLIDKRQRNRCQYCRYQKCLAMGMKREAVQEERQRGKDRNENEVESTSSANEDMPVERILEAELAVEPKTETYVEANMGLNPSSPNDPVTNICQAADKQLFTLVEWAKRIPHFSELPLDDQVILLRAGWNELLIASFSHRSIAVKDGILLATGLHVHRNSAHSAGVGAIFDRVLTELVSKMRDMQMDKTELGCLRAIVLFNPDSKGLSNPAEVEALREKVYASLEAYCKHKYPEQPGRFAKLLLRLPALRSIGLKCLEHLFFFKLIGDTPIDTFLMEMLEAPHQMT
In words: Transcriptional activation of Retinoid X receptor RXR alpha. Also on record: species or system Cercopithecidae. The procedure, abridged:
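Transient cotransfection of CV-1 cells with the receptor gene construct plus a reporter gene, read as induced transcription. Activity normalized to all-trans RA. EC50 taken as the concentration giving 50% of the maximal observed response. Single experiment, triplicate determinations.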

Experiment [5] deals with T5, Retinoic acid receptor gamma (Homo sapiens, UniProt P13631).
T5 sequence (P13631 whole entry): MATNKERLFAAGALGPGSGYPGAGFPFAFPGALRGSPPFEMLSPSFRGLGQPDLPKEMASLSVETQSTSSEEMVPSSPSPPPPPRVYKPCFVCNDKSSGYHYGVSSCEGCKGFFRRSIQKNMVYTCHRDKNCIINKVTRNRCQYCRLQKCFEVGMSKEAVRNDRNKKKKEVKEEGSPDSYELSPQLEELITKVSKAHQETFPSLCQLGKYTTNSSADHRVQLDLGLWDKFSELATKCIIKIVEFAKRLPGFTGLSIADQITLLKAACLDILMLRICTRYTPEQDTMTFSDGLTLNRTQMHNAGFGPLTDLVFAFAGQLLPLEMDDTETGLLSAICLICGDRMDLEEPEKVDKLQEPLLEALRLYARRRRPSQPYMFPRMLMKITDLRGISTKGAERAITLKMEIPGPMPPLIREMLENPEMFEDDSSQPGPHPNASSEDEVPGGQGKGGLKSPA
In words: Transcriptional activation of Retinoic acid receptor RAR gamma. The arrangement: species or system Cercopithecidae. The procedure, abridged:
(§2)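 CV-1 cells transiently cotransfected with the receptor construct and a reporter gene, with induced transcription measured. Activity is normalized to all-trans RA. EC50 is the concentration giving 50% of maximal observed response, from a single experiment in triplicate.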

Experiment [6] concerns the target T4, Retinoic acid receptor RXR-alpha. The experiment in a line: Transcriptional activation of Retinoid X receptor RXR alpha;NA=not active. Also on record: species or system Cercopithecidae. The gist of the method:
as §2

Molecules are shown by their SMILES. pEC50, pIC50: −log10 of the molar value.

A word on the pEC50: it is the EC50 on a negative log10 scale, so that one unit is a factor of ten. For orientation: pIC50 means −log10 of the IC50, conventionally taken in molar units.

In the case of `Cc1cc2c(cc1Sc1ccc(C(=O)O)cn1)C(C)(C)CCC2(C)C`, in the experiment with HL-60, the pEC50 is 7.00. The same compound showed a pIC50 in the experiment listed under Mus musculus of 6.00. For the same compound, the Kd result in experiment [1], in experiment [2] and in experiment [3] was “Not Active” each time.
Turning to `CC1(C)CCC(C)(C)c2cc(Sc3ccc(C(=O)O)cc3)ccc21`, the pEC50 was 6.11 in experiment [4] and 6.47 in experiment [5].
`Cc1cc2c(cc1Sc1ccc(C(=O)O)cc1)C(C)(C)CCC2(C)C` had a pEC50 with HL-60 of 6.70. This compound also had a negative-log IC50 (pIC50) in the experiment filed under Mus musculus of 6.04. The EC50 result in experiment [5] is “Not Active”.
Consider `Cc1cc2c(cc1[S+]([O-])c1ccc(C(=O)O)cc1)C(C)(C)CCC2(C)C` (stereo unspecified), for which, in experiment [6], the EC50 result is listed as “Not Active”.

The values are drawn from ChEMBL document CHEMBL1129630, “Synthesis and structure-activity relationships of retinoid X receptor selective diaryl sulfide analogs of retinoic acid” (J Med Chem, 1996).
